According to ChEMBL document CHEMBL1122159, “Effects of certain hallucinogenic amphetamine analogues on the release of [3H]serotonin from rat brain synaptosomes” (J Med Chem, 1982):

What was measured:
Type in all cases: functional
Rattus norvegicus [1] = species on record: Rattus norvegicus; test: Ability to induce [3H]-5-HT release from prelabeled rat whole brain synaptosome preparations and the activity was determined as percent of total released
Rattus norvegicus [2] = species on record: Rattus norvegicus; test: Ability to induce [3H]5-HT release from prelabeled rat whole brain synaptosome preparations; Relative rate of release to that of control was determined
How it was run: (§1)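 Rat whole brain homogenised in ice-cold 0.32 M sucrose. Synaptosomes were isolated on a 1.2/0.8 M sucrose step gradient, preincubated 5 min at 37 °C in oxygenated Krebs-Henseleit, then loaded 5 min with [3H]5-HT (10^-7 M). Filter-retained synaptosomes were washed and superfused at 0.5 mL/min. 1-min fractions were counted for 5 min before and 10 min after drug addition. Efflux rate constant K taken from semilog plots; means of 3-4 experiments.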

Rattus norvegicus [3] = species on record: Rattus norvegicus; test: Ability to induce [3H]5-HT release from prelabeled rat whole brain synaptosome preparations and the K value was determined; how it was run: as §1
Rattus norvegicus [4] = species on record: Rattus norvegicus; test: Ability to induce [3H]5-HT release from prelabeled rat whole brain synaptosome preparations at 10e-6 M concentration; how it was run: as §1
Rattus norvegicus [5] = species on record: Rattus norvegicus; test: Ability to induce [3H]5-HT release from prelabeled rat whole brain synaptosome preparations at 10e-7 M concentration; how it was run: as §1
Rattus norvegicus [6] = species on record: Rattus norvegicus; test: Ability to induce [3H]-5-HT release from prelabeled rat whole brain synaptosome preparations at 10e-5 M concentration; how it was run: as §1
Rattus norvegicus [7] = species on record: Rattus norvegicus; test: Ability to induce [3H]5-HT release from prelabeled rat whole brain synaptosome preparations and the K value was determined at 10e-5 M; how it was run: as §1

Structure (SMILES) | Total release (Rattus norvegicus [1]) [%] | Relative rate (Rattus norvegicus [2]) | K (Rattus norvegicus [3]) | K (Rattus norvegicus [4]) [min⁻¹] | K (Rattus norvegicus [5]) [min⁻¹] | K (Rattus norvegicus [6]) [min⁻¹] | K (Rattus norvegicus [7]) [min⁻¹]
CNC(C)(C)Cc1ccc2c(c1)OCO2 | 44.3 | 1.06 | 169 min⁻¹ |  |  |  | 
CC(C)(N)Cc1ccc2c(c1)OCO2 | 45.2 | 1.09 | 175 min⁻¹ |  |  |  | 
COc1ccc(CC(C)(C)N)cc1 | 45 | 1.06 |  |  |  |  | 
COc1ccc(C[C@@H](C)N)cc1 |  |  |  | 2.28e+06 | 1.39e+06 | 3.07e+06 | 
C[C@@H](N)Cc1ccc2c(c1)OCO2 |  |  |  | 2.02e+06 | 2.14e+06 | 3.21e+06 | 
CN[C@@H](C)Cc1ccc2c(c1)OCO2 |  |  |  | 2.84e+06 | 1.68e+06 | 2.62e+06 | 
COc1ccc(CC(C)N)cc1 (single isomer, unassigned) | 57.8 | 1.76 | 280 10e4min-1 | 2.55e+06 | 1.34e+06 |  | 2.3e+06
CN[C@H](C)Cc1ccc2c(c1)OCO2 |  |  |  | 1.73e+06 | 1.49e+06 | 2.74e+06 | 
C[C@H](N)Cc1ccc2c(c1)OCO2 |  |  |  | 2.42e+06 | 1.78e+06 | 3.07e+06 | 
